ChEMBL document CHEMBL4680108, “Ancistrolikokine E, a 5,8'-Coupled Naphthylisoquinoline Alkaloid, Eliminates the Tolerance of Cancer Cells to Nutrition Starvation by Inhibition of the Akt/mTOR/Autophagy Signaling Pathway” (2018)
Calls of active or inactive are those of the source. No cut-off for these calls is given here.

Legend:
[1] = test system: PANC-1; experiment: Induction of apoptosis in human PANC-1 cells cultured in nutrient-deprived medium assessed as inhibition of caspase-3 measured after 6 hrs by Western blot analysis; type: functional, cell-based; details: dose 2.5-40 µM
Procedure, shortened: (§1)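 PANC-1 cells in NDM or DMEM exposed to compound at different concentrations for 6 h, then immunoblotted for Bcl-2, Bcl-xL and caspase-3.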

[2] = test system: PANC-1; experiment: Inhibition of autophagy in human PANC-1 cells cultured in nutrient-deprived medium assessed as inhibition of Atg5 expression after 6 hrs by Western blot analysis; type: functional, cell-based; details: dose 2.5-40 µM
[3] = test system: PANC-1; experiment: Induction of morphological changes in human PANC-1 cells cultured in nutrient-deprived medium assessed as cell death measured after 24 hrs by ethidium bromide/acridine orange staining based phase contrast microscopy; type: functional; details: dose 1.25-5 µM
Procedure, shortened: (§2)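 PANC-1 cells (2 × 10^5/well) attached in DMEM for 24 h, washed twice with PBS, then treated in NDM (1.25, 2.5, 5 μM; control in NDM alone) for 24 h. Stained with ethidium bromide/acridine orange and imaged in phase-contrast and red/green fluorescence modes (20× objective).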

[4] = test system: PANC-1; experiment: Inhibition of Akt/mTOR signaling pathway in human PANC-1 cells cultured in nutrient-deprived medium assessed as decrease in phosphorylated Akt level at S473 residue at 40 uM measured after 6 hrs by Western blot analysis relative to control; type: cell-based
Procedure, shortened: (§3)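 Western blot of PANC-1 cells exposed to compound at different concentrations for 6 h in NDM or DMEM. Probed for total and phosphorylated Akt and mTOR and for GβL. Band levels compared with untreated control cells in NDM.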

[5] = test system: PANC-1; experiment: Inhibition of cell migration in human PANC1 cells assessed as wound length at 10 uM cultured in nutrient rich DMEM medium measured after 48 hrs by wound healing assay relative to T0; type: functional; design: scale not given: the % may be the effect or the level left
Procedure, shortened: (§4)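 PANC-1 monolayers (5 × 10^5 cells/well), attached 24 h, scratched about 600 μm with a pipet tip, washed with PBS. Exposed in DMEM to 0–10 μM for 48 h in triplicate. Wound length measured at 10 points on phase-contrast images and expressed relative to initial length at T0.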

[6] = test system: PANC-1; experiment: Induction of apoptotic cell death in human PANC-1 cells cultured in nutrient-deprived medium assessed as membrane blebbing at 5 uM measured after 24 hrs by Hoechst 33342 staining based phase-contrast digital microscopy; type: functional
Procedure, shortened: (§5)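 Cells (2 × 10^5) plated in 35 mm dishes, left 24 h to attach, washed twice with PBS, then given 5 μM in NDM for 24 h. Hoechst 33342 added directly to the medium for 5 min. Imaged in phase-contrast and fluorescence modes (20× objective).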

[7] = test system: PANC-1; experiment: Inhibition of Akt/mTOR signaling pathway in human PANC-1 cells cultured in nutrient-deprived medium assessed as decrease in total Akt level measured after 6 hrs by Western blot analysis; type: cell-based; details: dose 2.5-40 µM; procedure, shortened: as §3
[8] = test system: PANC-1; experiment: Inhibition of Akt/mTOR signaling pathway in human PANC-1 cells cultured in nutrient-deprived medium assessed as decrease in total mTOR level measured after 6 hrs by Western blot analysis; type: cell-based; details: dose 2.5-40 µM; procedure, shortened: as §3
[9] = test system: PANC-1; experiment: Inhibition of autophagy in human PANC-1 cells cultured in nutrient-deprived medium assessed as inhibition of Beclin-1 expression after 6 hrs by Western blot analysis; type: functional, cell-based; details: dose 2.5-40 µM
[10] = test system: PANC-1; experiment: Inhibition of colony formation in human PANC-1 cells at 10 uM cultured in nutrient rich DMEM medium measured after 24 hrs by crystal violet staining based assay relative to control; type: functional
Procedure, shortened: (§6)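 PANC-1 cells (5 × 10^2/well) attached in DMEM for 24 h, then exposed to 0, 2.5, 5 or 10 μM in DMEM for 24 h (triplicate). Washed, grown in fresh compound-free DMEM for 12 days, fixed in 4% formaldehyde and stained with crystal violet for 10 min. Colony area measured as a percentage of well area.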

[11] = test system: PANC-1; experiment: Anti-austerity activity against nutrient-deprived human PANC-1 cells assessed as cell death incubated for 24 hrs by WST-8 assay; type: functional
Procedure, shortened: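 Human PANC-1 pancreatic cancer cells tested in parallel in nutrient-deprived medium (NDM) and in nutrient-rich DMEM. PC50 is the concentration that kills 50% of cells in NDM without toxicity in DMEM.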

[12] = test system: PANC-1; experiment: Inhibition of colony formation in human PANC-1 cells at 5 uM cultured in nutrient rich DMEM medium measured after 24 hrs by crystal violet staining based assay relative to control; type: functional; procedure, shortened: as §6
[13] = test system: PANC-1; experiment: Inhibition of Akt/mTOR signaling pathway in human PANC-1 cells cultured in nutrient-deprived medium assessed as decrease in phosphorylated mTOR level at S2448 residue at 40 uM measured after 6 hrs by Western blot analysis relative to control; type: cell-based; procedure, shortened: as §3
[14] = test system: PANC-1; experiment: Inhibition of cell migration in human PANC1 cells assessed as wound length at 5 uM cultured in nutrient rich DMEM medium measured after 48 hrs by wound healing assay relative to T0; type: functional; design: scale not given: the % may be the effect or the level left; procedure, shortened: as §4
[15] = test system: PANC-1; experiment: Inhibition of Akt/mTOR signaling pathway in human PANC-1 cells cultured in nutrient-deprived medium assessed as decrease in total mTOR level at 40 uM measured after 6 hrs by Western blot analysis relative to control; type: cell-based; procedure, shortened: as §3
[16] = test system: PANC-1; experiment: Inhibition of autophagy in human PANC-1 cells cultured in nutrient-deprived medium assessed as inhibition of Atg12 expression after 6 hrs by Western blot analysis; type: functional, cell-based; details: dose 2.5-40 µM
[17] = test system: PANC-1; experiment: Induction of necrosis in human PANC-1 cells cultured in nutrient-deprived medium assessed as rupture of cell membrane at 5 uM measured after 24 hrs by ethidium bromide/acridine orange staining based phase contrast microscopy; type: functional; procedure, shortened: as §2
[18] = test system: PANC-1; experiment: Induction of apoptosis in human PANC-1 cells cultured in nutrient-deprived medium assessed as induction of active caspase-3 cleavage at 2.5 to 40 uM measured after 6 hrs by Western blot analysis; type: functional, cell-based; details: dose 2.5-40 µM; procedure, shortened: as §1
[19] = test system: PANC-1; experiment: Induction of apoptotic cell death in human PANC-1 cells cultured in nutrient-deprived medium assessed as chromatin fragmentation at 5 uM measured after 24 hrs by Hoechst 33342 staining based phase-contrast digital microscopy; type: functional; procedure, shortened: as §5
[20] = test system: PANC-1; experiment: Inhibition of autophagy in human PANC-1 cells cultured in nutrient-deprived medium assessed as inhibition of LC3-1 expression after 6 hrs by Western blot analysis; type: functional, cell-based; details: dose 2.5-40 µM
[21] = test system: PANC-1; experiment: Inhibition of autophagy in human PANC-1 cells cultured in nutrient-deprived medium assessed as inhibition of LC3-2 expression after 6 hrs by Western blot analysis; type: functional, cell-based; details: dose 2.5-40 µM
[22] = test system: PANC-1; experiment: Induction of apoptotic cell death in human PANC-1 cells cultured in nutrient-deprived medium assessed as leakage of cellular contents in to the medium at 5 uM measured after 24 hrs by Hoechst 33342 staining based phase-contrast digital microscopy; type: functional; procedure, shortened: as §5

COc1cc(OC)c(-c2ccc(O)c3c(OC)cc(C)cc23)c2c1C(C)=N[C@H](C)C2
inhibition [1]: Active
inhibition [2]: Dose-dependent effect
Activity [3]: Dose-dependent effect
inhibition [4]: 99%
Activity [5]: 11%
Activity [6]: Active
inhibition [7]: Dose-dependent effect
inhibition [8]: Dose-dependent effect
inhibition [9]: Dose-dependent effect
inhibition at 10 µM [10]: 100%
Activity [11]: Dose-dependent effect
PC50 [11]: 2.5 µM
inhibition at 5 µM [12]: 100%
inhibition [13]: 92%
Activity [14]: 58%
inhibition [15]: 100%
inhibition [16]: Dose-dependent effect
Activity [17]: Active
Activity [18]: inactive
Activity [19]: inactive
inhibition [20]: Dose-dependent effect
inhibition [21]: Dose-dependent effect
Activity [22]: Active
